According to ChEMBL document CHEMBL4196105, “Discovery of β-Arrestin Biased Ligands of 5-HT7R” (J Med Chem, 2018):

Experiments:
[1] = molecular target: T1, 5-hydroxytryptamine receptor 1A (Homo sapiens, UniProt P08908); experiment: Displacement of [3H]LSD from human 5-HT1A receptor expressed in HEK cell membranes after 1.5 hrs by microbeta scintillation counting method
T1 sequence (P08908 whole entry): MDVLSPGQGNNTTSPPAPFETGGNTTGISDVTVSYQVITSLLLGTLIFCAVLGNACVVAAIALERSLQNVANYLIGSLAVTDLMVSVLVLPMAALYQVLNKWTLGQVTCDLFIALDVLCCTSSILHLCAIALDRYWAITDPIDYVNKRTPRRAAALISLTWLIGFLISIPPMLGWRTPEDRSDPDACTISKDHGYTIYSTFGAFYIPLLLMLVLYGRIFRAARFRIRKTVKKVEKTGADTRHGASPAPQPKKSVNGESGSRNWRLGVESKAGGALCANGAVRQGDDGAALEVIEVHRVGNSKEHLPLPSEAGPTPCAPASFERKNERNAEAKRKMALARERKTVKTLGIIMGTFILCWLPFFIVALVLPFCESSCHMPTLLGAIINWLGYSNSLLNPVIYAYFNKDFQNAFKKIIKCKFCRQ
Procedure, shortened: (§1)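 Radioligand binding performed by the NIMH Psychoactive Drug Screening Program. Crude membranes from cells expressing recombinant receptor, with [3H]LSD, in 50 mM Tris-HCl, 10 mM MgCl2, 1 mM EDTA, pH 7.4. Eleven test concentrations. Incubated 1.5 h at room temperature, protected from light. Filtered onto PEI-soaked GF/B filters, then scintillation counting. IC50 converted to Ki; at least three experiments in triplicate.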

[2] = molecular target: 5-hydroxytryptamine receptor 1B (Homo sapiens, UniProt P28222); experiment: Displacement of [3H]LSD from human 5-HT1B receptor expressed in HEK cell membranes after 1.5 hrs by microbeta scintillation counting method; procedure, shortened: as §1
Chain of 5-hydroxytryptamine receptor 1B (P28222 whole entry): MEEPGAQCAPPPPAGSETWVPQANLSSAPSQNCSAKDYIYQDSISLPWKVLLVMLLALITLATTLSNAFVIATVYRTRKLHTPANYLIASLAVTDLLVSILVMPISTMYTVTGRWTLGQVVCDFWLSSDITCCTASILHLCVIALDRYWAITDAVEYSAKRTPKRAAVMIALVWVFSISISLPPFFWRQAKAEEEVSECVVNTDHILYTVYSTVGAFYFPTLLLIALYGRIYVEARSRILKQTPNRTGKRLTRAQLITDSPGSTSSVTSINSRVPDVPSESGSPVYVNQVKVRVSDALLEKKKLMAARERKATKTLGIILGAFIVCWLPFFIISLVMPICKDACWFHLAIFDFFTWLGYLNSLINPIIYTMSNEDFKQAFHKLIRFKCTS

[3] = molecular target: 5-hydroxytryptamine receptor 1D (Homo sapiens, UniProt P28221); experiment: Displacement of [3H]LSD from human 5-HT1D receptor expressed in HEK cell membranes after 1.5 hrs by microbeta scintillation counting method; procedure, shortened: as §1
Chain of 5-hydroxytryptamine receptor 1D (P28221 whole entry): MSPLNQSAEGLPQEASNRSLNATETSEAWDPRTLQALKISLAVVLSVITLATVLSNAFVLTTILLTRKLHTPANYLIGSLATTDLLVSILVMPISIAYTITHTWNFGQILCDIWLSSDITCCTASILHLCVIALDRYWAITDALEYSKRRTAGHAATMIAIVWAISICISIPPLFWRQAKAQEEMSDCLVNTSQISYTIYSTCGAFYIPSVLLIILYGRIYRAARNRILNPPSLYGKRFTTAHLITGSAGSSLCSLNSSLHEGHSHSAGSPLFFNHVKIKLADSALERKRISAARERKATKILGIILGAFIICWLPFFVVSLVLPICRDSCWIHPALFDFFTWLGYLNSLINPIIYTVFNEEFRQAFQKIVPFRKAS

[4] = molecular target: 5-hydroxytryptamine receptor 1E (Homo sapiens, UniProt P28566); experiment: Displacement of [3H]LSD from human 5-HT1E receptor expressed in HEK cell membranes after 1.5 hrs by microbeta scintillation counting method; procedure, shortened: as §1
Chain of 5-hydroxytryptamine receptor 1E (P28566 whole entry): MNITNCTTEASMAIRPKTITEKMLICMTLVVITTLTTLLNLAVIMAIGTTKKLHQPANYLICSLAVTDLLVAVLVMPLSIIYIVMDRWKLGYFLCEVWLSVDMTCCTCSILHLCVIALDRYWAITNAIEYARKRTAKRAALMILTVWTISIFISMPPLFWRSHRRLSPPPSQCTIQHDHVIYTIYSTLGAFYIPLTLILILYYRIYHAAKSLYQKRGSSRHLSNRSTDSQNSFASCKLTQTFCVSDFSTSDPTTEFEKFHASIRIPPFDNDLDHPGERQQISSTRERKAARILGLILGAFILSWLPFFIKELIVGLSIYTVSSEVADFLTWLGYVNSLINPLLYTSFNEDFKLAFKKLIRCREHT

[5] = molecular target: 5-hydroxytryptamine receptor 4 (Homo sapiens, UniProt Q13639); experiment: Displacement of [3H]LSD from human 5-HT4 receptor expressed in HEK cell membranes after 1.5 hrs by microbeta scintillation counting method; procedure, shortened: as §1
Chain of 5-hydroxytryptamine receptor 4 (Q13639 whole entry): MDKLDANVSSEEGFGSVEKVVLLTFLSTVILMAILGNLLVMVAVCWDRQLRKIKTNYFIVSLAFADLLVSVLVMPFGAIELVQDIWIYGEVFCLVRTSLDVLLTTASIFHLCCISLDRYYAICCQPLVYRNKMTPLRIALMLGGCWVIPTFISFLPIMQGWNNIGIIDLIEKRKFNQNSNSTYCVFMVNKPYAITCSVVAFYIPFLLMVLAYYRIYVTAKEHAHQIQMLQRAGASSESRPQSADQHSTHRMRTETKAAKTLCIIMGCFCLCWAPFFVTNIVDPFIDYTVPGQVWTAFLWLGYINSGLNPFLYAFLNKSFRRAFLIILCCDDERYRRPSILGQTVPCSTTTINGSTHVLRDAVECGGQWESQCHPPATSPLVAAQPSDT

Homo sapiens [6] = species: Homo sapiens; experiment: Selectivity index, ratio of Ki for human 5-HT2B receptor to Ki for human 5-HT7 receptor
Procedure, shortened: (§2)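 Selectivity index taken as Ki at the other 5-HT receptor subtype divided by Ki at 5-HT7R, each from [3H]LSD membrane binding run by the NIMH PDSP. Ki values are means of at least three experiments in triplicate.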

Homo sapiens [7] = species: Homo sapiens; experiment: Selectivity index, ratio of Ki for human 5-HT3 receptor to Ki for human 5-HT7 receptor; procedure, shortened: as §2
Homo sapiens [8] = species: Homo sapiens; experiment: Selectivity index, ratio of Ki for human 5-HT5A receptor to Ki for human 5-HT7 receptor; procedure, shortened: as §2
[9] = molecular target: 5-hydroxytryptamine receptor 7 (Homo sapiens, UniProt P34969)
Chain of 5-hydroxytryptamine receptor 7 (P34969 whole entry): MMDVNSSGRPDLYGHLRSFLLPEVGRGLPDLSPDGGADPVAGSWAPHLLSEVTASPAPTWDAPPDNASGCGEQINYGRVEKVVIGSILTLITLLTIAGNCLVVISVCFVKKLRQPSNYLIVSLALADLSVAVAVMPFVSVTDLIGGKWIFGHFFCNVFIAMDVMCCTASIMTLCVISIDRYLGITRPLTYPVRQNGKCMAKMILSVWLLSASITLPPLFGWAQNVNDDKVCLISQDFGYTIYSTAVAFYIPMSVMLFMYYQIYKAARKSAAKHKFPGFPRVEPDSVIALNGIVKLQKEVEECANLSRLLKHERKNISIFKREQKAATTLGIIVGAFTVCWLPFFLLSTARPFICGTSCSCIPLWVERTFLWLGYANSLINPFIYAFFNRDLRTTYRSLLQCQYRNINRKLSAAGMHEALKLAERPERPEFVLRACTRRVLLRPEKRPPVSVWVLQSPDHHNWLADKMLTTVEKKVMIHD

CYP2D6 = CYP2D6 (Homo sapiens, UniProt P10635); experiment: Inhibition of CYP2D6 in human liver microsomes assessed as remaining activity at 10 uM using dextromethorphan as substrate preincubated for 5 mins followed by addition of NADPH generating system measured after 15 mins by LC-MS analysis; assay type: ADME; settings: probe dextromethorphan, read-out: Activity
Chain of CYP2D6 (P10635 whole entry): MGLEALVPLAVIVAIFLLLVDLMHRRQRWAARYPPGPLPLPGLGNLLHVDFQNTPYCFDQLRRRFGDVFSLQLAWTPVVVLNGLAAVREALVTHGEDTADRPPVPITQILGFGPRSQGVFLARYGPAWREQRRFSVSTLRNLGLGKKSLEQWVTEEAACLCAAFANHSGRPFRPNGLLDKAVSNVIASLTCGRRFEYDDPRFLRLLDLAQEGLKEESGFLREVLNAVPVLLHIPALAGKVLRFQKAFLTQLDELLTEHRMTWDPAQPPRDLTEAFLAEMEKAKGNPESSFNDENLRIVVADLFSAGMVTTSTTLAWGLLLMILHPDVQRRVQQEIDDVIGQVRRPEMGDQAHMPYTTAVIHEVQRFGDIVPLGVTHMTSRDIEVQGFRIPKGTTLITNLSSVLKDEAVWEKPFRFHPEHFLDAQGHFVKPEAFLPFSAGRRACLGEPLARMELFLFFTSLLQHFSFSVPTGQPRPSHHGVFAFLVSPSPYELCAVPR
Procedure, shortened: (§3)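 Human liver microsomes 0.25 mg/ml in 0.1 M phosphate, pH 7.4, with a probe cocktail: phenacetin 50 μM, diclofenac 10 μM, S-mephenytoin 100 μM, dextromethorphan 5 μM, midazolam 2.5 μM. Test compound at 10 μM versus 0 μM control. 5 min at 37 °C, then NADPH-generating system for 15 min. Acetonitrile quench; metabolites measured by LC/MS as % remaining activity.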

CYP3A4 = CYP3A4 (Homo sapiens, UniProt P08684); experiment: Inhibition of CYP3A4 in human liver microsomes assessed as remaining activity at 10 uM using midazolam as substrate preincubated for 5 mins followed by addition of NADPH generating system measured after 15 mins by LC-MS analysis; assay type: ADME; settings: probe midazolam, read-out: Activity; procedure, shortened: as §3
Chain of CYP3A4 (P08684 whole entry): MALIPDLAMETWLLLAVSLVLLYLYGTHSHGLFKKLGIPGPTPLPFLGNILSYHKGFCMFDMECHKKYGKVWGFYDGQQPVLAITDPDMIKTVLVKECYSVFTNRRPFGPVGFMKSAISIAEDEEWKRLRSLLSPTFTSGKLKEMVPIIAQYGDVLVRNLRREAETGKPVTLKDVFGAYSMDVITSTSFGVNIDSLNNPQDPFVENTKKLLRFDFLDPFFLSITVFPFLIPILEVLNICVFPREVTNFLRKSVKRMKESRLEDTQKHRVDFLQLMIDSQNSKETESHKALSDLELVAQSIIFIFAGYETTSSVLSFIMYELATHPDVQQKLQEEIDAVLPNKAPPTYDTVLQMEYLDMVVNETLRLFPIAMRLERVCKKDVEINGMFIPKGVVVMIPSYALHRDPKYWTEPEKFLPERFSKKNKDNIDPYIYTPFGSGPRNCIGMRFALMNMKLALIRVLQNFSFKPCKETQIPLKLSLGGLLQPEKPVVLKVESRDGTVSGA

[10] = Stability in human liver microsomes assessed as drug recovery at 1 uM preincubated for 5 mins followed by addition of NADPH generation system and measured after 30 mins by LC-MS analysis; assay type: ADME, microsome; settings: read-out: Drug recovery
Procedure, shortened: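 Human liver microsomes 0.5 mg/ml in 0.1 M phosphate, pH 7.4, with 1 μM compound. Preincubated 5 min at 37 °C, then NADPH-generating system added for 30 min at 37 °C. Acetonitrile with internal standard added to stop the reaction, centrifuged, and supernatant analysed by LC/MS as % remaining.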

[11] = AUC (0 to infinity) in ICR mouse at 5 mg/kg, iv by LC-MS/MS analysis; assay type: ADME, organism-based; design: dose 5 mg/kg, time infinity, route intravenous; settings: in vivo
Procedure, shortened: (§4)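 Male ICR mice, 7~8 weeks, 30 ± 5 g; single dose 5 mg/kg IV (n = 5) or 50 mg/kg oral (n = 4). Plasma protein-precipitated with acetonitrile containing internal standard, then LC-MS/MS. Non-compartmental analysis; AUClast by trapezoidal rule. Mean ± SD.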

[12] = Clearance in ICR mouse at 5 mg/kg, iv by LC-MS/MS analysis; assay type: ADME, organism-based; settings: in vivo; procedure, shortened: as §4
[13] = MRT in ICR mouse at 5 mg/kg, iv by LC-MS/MS analysis; assay type: ADME, organism-based; settings: in vivo; procedure, shortened: as §4
[14] = Apparent volume of distribution at steady state in ICR mouse at 5 mg/kg, iv by LC-MS/MS analysis; assay type: ADME, organism-based; settings: in vivo, read-out: Vdss; procedure, shortened: as §4
[15] = AUC (0 to infinity) in ICR mouse at 50 mg/kg, po by LC-MS/MS analysis; assay type: ADME, organism-based; design: dose 50 mg/kg, time infinity, route oral; settings: in vivo; procedure, shortened: as §4
[16] = AUClast in ICR mouse at 50 mg/kg, po by LC-MS/MS analysis; assay type: ADME, organism-based; design: dose 50 mg/kg, route oral, time 0 - last; settings: in vivo; procedure, shortened: as §4
[17] = Cmax in ICR mouse at 50 mg/kg, po by LC-MS/MS analysis; assay type: ADME, organism-based; design: dose 50 mg/kg, route oral; settings: in vivo; procedure, shortened: as §4
[18] = Oral bioavailability in ICR mouse at 50 mg/kg by LC-MS/MS analysis; assay type: ADME, organism-based; settings: in vivo; procedure, shortened: as §4
Mus musculus [19] = experiment: Sleep promoting activity in C57B1/6J mouse assessed as increase in total non-rapid eye movement sleep time at 30 mg/kg, ip measured over 8 hrs by electroencephalogram method; assay type: functional
Procedure, shortened: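 Adult male C57Bl/6J mice, 10 weeks old, with parietal EEG screw electrodes implanted under ketamine. EEG and EMG recorded for 8 h from 9 AM, starting one day before dosing as baseline. On test day, 30 mg/kg i.p. at the start of the light phase, with EEG/EMG recorded for 8 h and scored in 2-h bins. n = 6-9 per group; mean ± SEM versus vehicle.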

Mus musculus [20] = experiment: Toxicity in ICR mouse assessed as mortality at 50 mg/kg, po; assay type: organism-based; settings: in vivo
Procedure, shortened: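 Observed in male ICR mice (7~8 weeks, 30 ± 5 g; n = 4) during a pharmacokinetic study after a single oral dose. Mice were held at 23 ± 3° and about 55% ± 10% humidity with standard feed and tap water. Blood was drawn via carotid artery from 0.25 to 8 h after dosing.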

| Ki [1] | Ki [2] | Ki [3] | Ki [4] | Ki [5] | Ratio Ki (Homo sapiens [6]) | EC50 [9] | SMILES | also measured |
| --- | --- | --- | --- | --- | --- | --- | --- | --- |
| > 10 µM | > 10 µM | 0.147 µM | 1.79 µM | > 10 µM | 9.4 | 0.0408 µM | Cc1ccc(-c2noc3c2CCNCC3)cc1 | Ratio Ki (Homo sapiens [7]): 26.3; Ratio Ki (Homo sapiens [8]): 70.9 |
| 1.87 µM | > 10 µM | 0.636 µM | 0.793 µM | > 10 µM | 0.9 | 0.188 µM | Fc1ccc(-c2n[nH]c3c2CCNCC3)cc1 |  |

| SMILES | Ki [1] | Ki [2] | Ki [3] | Ki [4] | Ki [5] | Ratio Ki (Homo sapiens [6]) | EC50 [9] | also measured |
| --- | --- | --- | --- | --- | --- | --- | --- | --- |
| Clc1ccc(-c2n[nH]c3c2CCNCC3)cc1 | > 10 µM | > 10 µM | 2.11 µM | 1.37 µM | > 10 µM | 3.3 | 0.162 µM | activity at 0.25 h, 10 µM (CYP2D6): 75.7%; activity at 0.25 h, 10 µM (CYP3A4): 95.4%; remaining at 0.5 h, 1 µM [10]: 82.4%; AUC(0-inf) [11]: 5210 ng·h/mL; clearance [12]: 16 mL/min/kg; MRT [13]: 2.5 h; Vd [14]: 2.47 L/kg; AUC(0-inf) [15]: 64300 ng·h/mL; AUC(0-t) [16]: 53700 ng·h/mL; Cmax [17]: 11800 ng/mL; bioavailability [18]: 90.8%; Activity (Mus musculus [19]): 21.4%; Activity (Mus musculus [20]): Non-Toxic |
